{"source": "PubChem BioAssay AID2520", "about": "(Sanford-Burnham Center for Chemical Genomics, 2010)", "note": "The campaign covered roughly 330,000 compounds. About 350 (0.11%) were called active.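 The calls were made as follows: active = activation more than six SD over the plate average, tested at 20 µM; inactive = the rest.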 Many of the other results were omitted from the sample, so actives are more common in it than they were.", "data": [{"molecular_target": "Apelin receptor (Homo sapiens) (UniProt P35414)", "sequence (P35414 whole entry, looked up, the tested form may be a part)": "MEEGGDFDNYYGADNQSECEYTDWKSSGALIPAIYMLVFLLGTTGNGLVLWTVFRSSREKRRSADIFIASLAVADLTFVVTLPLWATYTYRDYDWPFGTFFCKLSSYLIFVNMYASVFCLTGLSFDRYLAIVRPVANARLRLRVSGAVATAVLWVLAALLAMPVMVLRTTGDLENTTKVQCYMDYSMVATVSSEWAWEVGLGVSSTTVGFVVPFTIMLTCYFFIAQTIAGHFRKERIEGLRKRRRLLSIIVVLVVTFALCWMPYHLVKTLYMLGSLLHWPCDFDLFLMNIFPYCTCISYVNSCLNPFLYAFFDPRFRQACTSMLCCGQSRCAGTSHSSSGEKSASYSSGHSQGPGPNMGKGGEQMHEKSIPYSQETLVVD", "assay": "APJ activation via beta-arrestin recruitment – CHO-K1 cells, PathHunter beta-arrestin, luminescence, primary screen (AID 2520)", "details": "at 20 µM, active compounds read high, 0% DMSO wells, 100% apelin", "in_short": "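system = engineered CHO-K1 APJ arrestin reporter cells | input = 1000 cells per well | timing = overnight seeding, 90 min compound at 25 °C, 1 h detection | measured by = enzyme-fragment complementation luminescence | read-out = beta-arrestin recruitment to APJ as agonist activity, luminescent signal | control set = negative DMSO alone, positive Apelin-13 at 10 nM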", "values": [{"smiles": "CC1CN(C(=O)c2ccc3c(c2)OCO3)OC(c2ccccc2)O1", "note": "(stereo not drawn)", "activation": "-2.94% (inactive)"}, {"smiles": "Cc1ccc(N(C(=O)Cc2cccs2)C2C=CS(=O)(=O)C2)cc1Cl", "note": "(stereo not drawn)", "activation": "-2.42% (inactive)"}, {"smiles": "O=C(N/N=C/c1cccc(OCc2ccccc2)c1)c1ccc(Br)o1", "activation": "12% (inactive)"}, {"smiles": "COc1ccc(N(CCC#N)S(=O)(=O)c2ccc(Cl)cc2)cc1", "activation": "-5.53% (inactive)"}, {"smiles": "Cn1c(=O)cc(OCCCC(=O)N2CCN(c3ccccn3)CC2)c2ccccc21", "activation": "-3.56% (inactive)"}, {"smiles": "CC(=O)N1CCCc2cc(S(=O)(=O)N3CCCC(C(=O)NCc4ccc(Cl)cc4)C3)ccc21", "note": "(stereo not drawn)", "activation": "-0.0955% (inactive)"}, {"smiles": "Cc1ccc(C(=O)O)cc1-c1ccc(/C=C2\\SC(=O)N(CC(=O)Nc3ccc4c(c3)OCO4)C2=O)o1", "activation": "0.103% (inactive)"}, {"smiles": "O=C(CCCn1c(=O)c2sccc2n(CC(=O)NCC2CCCO2)c1=O)NCc1ccco1", "note": "(stereo not drawn)", "activation": "-4.48% (inactive)"}, {"smiles": "O=C(COc1ccc(Cl)cc1)NCCSc1ccccc1", "activation": "-1.87% (inactive)"}, {"smiles": "CN(C)N1C(N)=C(C#N)C(c2ccc(Br)cc2)C2=C1CCCC2=O", "note": "(stereo not drawn)", "activation": "0.53% (inactive)"}, {"smiles": "CC(C)NC(=O)Nc1cccc2c1O[C@@H](CN(C)S(=O)(=O)c1ccc(F)cc1)[C@@H](C)CN([C@H](C)CO)C2=O", "activation": "-0.163% (inactive)"}, {"smiles": "CC1(c2ccccc2)NC(=O)N(CC(=O)Nc2cc(Cl)ccc2N2CCOCC2)C1=O", "note": "(stereo not drawn)", "activation": "-3.1% (inactive)"}, {"smiles": "Cc1[nH]c(C)c(S(=O)(=O)N2CCN(c3cccc(C(F)(F)F)c3)CC2)c1C(=O)N1CCCC1", "activation": "0.662% (inactive)"}, {"smiles": "CN(C)c1nc2n(c(=O)n1)CCO2", "activation": "-2.79% (inactive)"}, {"smiles": "COCn1c(C(O)c2ccccc2)cc2ccccc21", "note": "(stereo not drawn)", "activation": "-2.04% (inactive)"}, {"smiles": "Cc1cc(C(=O)OCC(=O)N2C(C)CCCC2C)c2ccccc2n1", "note": "(stereo not drawn)", "activation": "-2.15% (inactive)"}, {"smiles": "CCN1C(=O)c2cccc3c(N)ccc1c23", "activation": "24% (active)"}, {"smiles": "CC1=C(C/C=C(\\C)CCCC(C)CCCC(C)CCCC(C)C)C(=O)c2ccccc2C1=O", "note": "(stereo not drawn)", "activation": "16.4% (inactive)"}, {"smiles": "COc1cc(NC(=O)C2=C(C)OCCS2)c(Cl)cc1C(=O)NCCN1CCN(C)CC1", "activation": "18.9% (active)"}, {"smiles": "CC(C)(C)Nc1c(N)c(=O)oc2ccccc12", "activation": "-1.36% (inactive)"}, {"smiles": "O=C(COC(=O)C12CC3CC(CC(O)(C3)C1)C2)NC12CC3CC(CC(C3)C1)C2", "activation": "-1.34% (inactive)"}, {"smiles": "CSc1ncc(C(=O)Nc2ccc(C)cc2C)c(C)n1", "activation": "-0.333% (inactive)"}, {"smiles": "CCc1ccc(N2CC(C(=O)NC3=NCCS3)CC2=O)cc1", "note": "(stereo not drawn)", "activation": "10.1% (inactive)"}, {"smiles": "CCCCC(=O)Nc1cc(C)c2c(=O)oc3ccccc3c2n1", "activation": "7.83% (inactive)"}, {"smiles": "CCc1ccccc1NC(=O)CN(C)C(=O)COc1ccc(C)nc1[N+](=O)[O-]", "activation": "-1.82% (inactive)"}, {"smiles": "O=c1ccc(-c2ccc(S(=O)(=O)Nc3ccccc3)o2)n[nH]1", "activation": "2.43% (inactive)"}, {"smiles": "CCOc1cc2[nH]c(=O)n(Cc3ccc(C(=O)NCCCN4CCCC4=O)cc3)c(=O)c2cc1OCC", "activation": "3.97% (inactive)"}, {"smiles": "CCn1c(CSCc2c(Cl)cccc2Cl)n[nH]c1=S", "activation": "-4.78% (inactive)"}, {"smiles": "COc1ccc(NC(=O)CSc2nncc(=O)n2N)cc1OC", "activation": "-6.25% (inactive)"}, {"smiles": "O=Cc1ccc(OCc2cn3ccccc3n2)cc1", "activation": "-1.42% (inactive)"}, {"smiles": "Cc1nn(C)cc1N1C(=O)c2cccc3c(N)ccc(c23)C1=O", "activation": "-0.917% (inactive)"}, {"smiles": "CCN(CC)CCNc1nc(-c2ccc(OC(F)F)cc2)c(C)s1", "activation": "-1.98% (inactive)"}, {"smiles": "O=C(OCCN1C(=O)c2ccccc2C1=O)Oc1ccccc1", "activation": "-1.77% (inactive)"}, {"smiles": "CC(C)(C)C1CCC(=NNC(=O)c2ccc(Br)o2)CC1", "note": "(stereo not drawn)", "activation": "-3.06% (inactive)"}, {"smiles": "COc1ccc(S(=O)(=O)Nc2ccc(F)cc2)c(C)c1C", "activation": "-0.449% (inactive)"}, {"smiles": "COc1ccc(C(=O)ON=C2c3ccccc3-c3ccccc32)cc1OC", "activation": "-1.57% (inactive)"}, {"smiles": "O=C(N/N=C\\C1CC=CCC1)c1ccc(Br)o1", "note": "(stereo not drawn)", "activation": "8.95% (inactive)"}, {"smiles": "O=C(O)Cc1ccc(NC(=O)C2CCCCC2C(=O)O)cc1", "note": "(stereo not drawn)", "activation": "-3.2% (inactive)"}, {"smiles": "COc1cccc(CSc2nc3nc(C)cc(C)n3n2)c1", "activation": "-1.45% (inactive)"}, {"smiles": "CSc1cccc(NC(=S)N(C(C)C)C(C)c2ccccn2)c1", "note": "(stereo not drawn)", "activation": "1.84% (inactive)"}, {"smiles": "Cc1ccccc1/[N+]([O-])=C/c1ccncc1", "activation": "1.01% (inactive)"}, {"smiles": "COC(=O)c1ccc(COc2ccc(/C=N/NC(=O)C(=O)Nc3ccc(OC)cc3)cc2OC)o1", "activation": "-4.37% (inactive)"}, {"smiles": "CCOC(=O)c1sc(=NC(=O)/C=C/c2cccs2)n(C)c1C", "activation": "-1.39% (inactive)"}, {"smiles": "COc1cccc(OC)c1CN(C)C(=O)c1cnccc1C(F)(F)F", "activation": "-2.03% (inactive)"}, {"smiles": "CC1(C)NC(=O)N(CC(=O)N2CCN(S(=O)(=O)c3ccccc3F)CC2)C1=O", "activation": "-2.41% (inactive)"}, {"smiles": "O=C(Nc1ccc(Cl)cc1)c1cc2nc(C3CC3)cc(C(F)(F)F)n2n1", "activation": "-4.3% (inactive)"}, {"smiles": "c1ccc(C2CCC(N3CCC(N4CCCCC4)CC3)CC2)cc1", "note": "(stereo not drawn)", "activation": "-3.04% (inactive)"}, {"smiles": "NC(=O)CN1CCCC1c1ccc2c(c1)OCCO2", "note": "(stereo not drawn)", "activation": "0.777% (inactive)"}, {"smiles": "Cn1c(CC(=O)Nc2ccc(F)cc2)nnc1SCC(=O)NC1CCCCC1", "activation": "-3.67% (inactive)"}, {"smiles": "CCOC(=O)CSc1nnc(NC(=O)C2CC(=O)N(c3ccc(F)cc3)C2)s1", "note": "(stereo not drawn)", "activation": "-4.52% (inactive)"}, {"smiles": "CCCN(c1ccc(C(C)C)cc1)S(=O)(=O)c1c(C)[nH]c(=O)[nH]c1=O", "activation": "-2.76% (inactive)"}, {"smiles": "CN(C(=O)CN1C(=O)NC(C)(CCc2ccccc2)C1=O)c1ccccc1", "note": "(stereo not drawn)", "activation": "-2.66% (inactive)"}, {"smiles": "COc1ccc(C)cc1NC(=O)c1cc(-c2ccccc2)nc2c1cnn2C(C)C", "activation": "-4.65% (inactive)"}, {"smiles": "Cc1nn(CC(=O)NC2CCCCC2)c(=O)c2cccn12", "activation": "-3.35% (inactive)"}, {"smiles": "Cc1csc(SCC(=O)N(c2ccccc2)C(C)C)n1", "activation": "-5.06% (inactive)"}, {"smiles": "FC(F)(F)c1ccc(CN2C[C@@H]3C(c4ccccc4)C4(c5ccccc5)CC3(C4)[C@H]2c2ccccc2)cc1", "note": "(stereo partly drawn)", "activation": "-0.566% (inactive)"}, {"smiles": "COc1ccccc1N(C)S(=O)(=O)c1ccc(Cl)c(C(=O)Nc2ccncc2)c1", "activation": "4.67% (inactive)"}, {"smiles": "Cc1ccc(S(=O)(=O)NCc2nc3ccccc3c(=O)n2N)cc1", "activation": "-0.607% (inactive)"}]}]}
